Measured values from ChEMBL document CHEMBL4364238, “Discovery of BNC375, a Potent, Selective, and Orally Available Type I Positive Allosteric Modulator of α7 nAChRs” (ACS Med Chem Lett, 2019).
In brackets after ≈: the same amount, converted by molar mass. Each block holds one compound with its values, some of them ahead of it. Activity calls are given as the source filed them. The calls are words filed in the database; no cut-off is given here.

Key:
[1] = molecular target: Neuronal acetylcholine receptor subunit alpha-7 (Rattus norvegicus) (UniProt Q05941); assay: Positive allosteric modulator activity at rat alpha7 nAChR expressed in GH4C1 cells assessed as potentiation of acetylcholine response at 3 uM at -70 mV holding potential preincubated for 30 secs followed by co-application with acetylcholine by automated patch clamp assay; assay type: cell-based
Summary of the method: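 Automated planar patch clamp on stable GH4C1 (rat) cell lines expressing rat α7 nAChR; test compound at 3 μM with an EC₂₀ acetylcholine challenge; percent change in peak current versus acetylcholine alone taken as P₃.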

Mus musculus [2] = assay: Reversal of scopolamine-induced memory impairment in mouse assessed as percentage of increase in spontaneous alteration at 10 mg/kg, po administered with compond and scopolamine at 60 mins snd 30 mins respectively prior to test by T-maze test; assay type: functional; conditions: read-out: INH
Summary of the method: (§1)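 Mouse T-maze continuous alternation task with scopolamine-induced impairment of spontaneous alternation; compound given orally in saline-based vehicle with 25% Cremophor ELP over 0.003–10.0 mg/kg; group means compared by one-way ANOVA then Fisher's PLSD, p < 0.05 significant.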

Mus musculus [3] = assay: Reversal of scopolamine-induced memory impairment in mouse assessed as increase in spontaneous alteration at 3 mg/kg, po administered with compond and scopolamine at 60 mins and 30 mins respectively prior to test by T-maze test; assay type: functional; conditions: read-out: INH; summary of the method: as §1
Mus musculus [4] = assay: Reversal of scopolamine-induced memory impairment in mouse assessed as increase in spontaneous alteration at 1 mg/kg, po administered with compond and scopolamine at 60 mins and 30 mins respectively prior to test by T-maze test; assay type: functional; conditions: read-out: INH; summary of the method: as §1
[5] = Stability in human liver microsomes assessed as hepatic extraction ratio at 1 uM measured for 45 mins by LC-MS/MS analysis; assay type: ADME, Microsome; conditions: read-out: ERH
[6] = Solubility of the compound at pH 2; assay type: physicochemical; conditions: buffer
Mus musculus [7] = assay: Reversal of scopolamine-induced memory impairment in mouse assessed as increase in spontaneous alteration at 0.003 mg/kg, po administered with compond and scopolamine at 60 mins and 30 mins respectively prior to test by T-maze test; assay type: functional; summary of the method: as §1
[8] = Oral bioavailability in Sprague-Dawley rat; assay type: ADME, organism-based; conditions: in vivo
Mus musculus [9] = assay: Reversal of scopolamine-induced memory impairment in mouse assessed as increase in spontaneous alteration at 0.3 mg/kg, po administered with compond and scopolamine at 60 mins and 30 mins respectively prior to test by T-maze test; assay type: functional; summary of the method: as §1
[10] = molecular target: Neuronal acetylcholine receptor subunit alpha-7 (Rattus norvegicus) (UniProt Q05941); assay: (§2) Positive allosteric modulatory activity at rat alpha7 nAChR expressed in GH4C1 cells assessed as AUC of potentiation of peak current at -70 mV holding potential preincubated for 30 secs followed by co-application with acetylcholine by manual patch clamp assay relative to peak current potentiation; assay type: cell-based
Summary of the method: (§3)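 Conventional manual patch-clamp with a fast-application system on stable GH4C1 cells expressing rat α7 nAChR; currents evoked by acetylcholine with and without test compound; peak-current change relative to acetylcholine alone gives potentiation (P₃ at 3 μM; concentration–response for EC₅₀ and Pmax).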

[11] = Lipophilicity, log D of the compound at pH 7.4; assay type: physicochemical; conditions: buffer
[12] = Dose normalized AUC (0 to infinity) in Sprague-Dawley rat at 4 mg/kg administered as single IV bolus dose; assay type: ADME, organism-based; conditions: in vivo
Summary of the method: (§4)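 Single IV bolus of 4.0 mg/kg in male Sprague–Dawley rats; dosing solution 1.1 mg/mL in saline-based vehicle with 0.1 M hydroxypropyl-β-cyclodextrin and 10% (v/v) DMSO; plasma pharmacokinetic parameters derived.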

Mus musculus [13] = assay: Reversal of scopolamine-induced memory impairment in mouse assessed as increase in spontaneous alteration at 0.03 mg/kg, po administered with compond and scopolamine at 60 mins and 30 mins respectively prior to test by T-maze test; assay type: functional; summary of the method: as §1
[14] = Plasma clearance in Sprague-Dawley rat at 4 mg/kg administered as single IV bolus dose; assay type: ADME, organism-based; summary of the method: as §4
[15] = molecular target: Neuronal acetylcholine receptor subunit alpha-7 (Rattus norvegicus) (UniProt Q05941); assay: as §2, with “of acetylcholine response at 3 uM” for “of peak current”, “by automated” for “by manual”, “to potentiation of” for “to peak”, “current response” for “current potentiation”; assay type: cell-based
[16] = Half life in Sprague-Dawley rat plasma at 4 mg/kg administered as single IV bolus dose; assay type: ADME, organism-based; summary of the method: as §4
[17] = molecular target: Neuronal acetylcholine receptor subunit alpha-7 (Rattus norvegicus) (UniProt Q05941); assay: Positive allosteric modulatory activity at rat alpha7 nAChR expressed in GH4C1 cells assessed as potentiation of peak current at -70 mV holding potential preincubated for 30 secs followed by co-application with acetylcholine by manual patch clamp assay relative to acetylcholine-induced peak current; assay type: cell-based; summary of the method: as §3
[18] = Stability in mouse liver microsomes assessed as hepatic extraction ratio at 1 uM measured for 45 mins by LC-MS/MS analysis; assay type: ADME, Microsome; conditions: read-out: ERH
[19] = Volume of distribution at steady state in Sprague-Dawley rat at 4 mg/kg administered as single IV bolus dose; assay type: ADME, organism-based; conditions: in vivo, read-out: Vdss; summary of the method: as §4
[20] = molecular target: Neuronal acetylcholine receptor subunit alpha-7 (Rattus norvegicus, UniProt Q05941); assay: Positive allosteric modulatory activity at rat alpha7 nAChR expressed in GH4C1 cells assessed as potentiation of acetylcholine response at -70 mV holding potential preincubated for 30 secs followed by co-application with acetylcholine by manual patch clamp assay; assay type: cell-based; summary of the method: as §3
[21] = Apparent permeability in human Caco2 cells; assay type: ADME, cell-based; conditions: Caco-2
[22] = Solubility of the compound at pH 6.5; assay type: physicochemical; conditions: buffer
[23] = molecular target: Neuronal acetylcholine receptor subunit alpha-7 (Rattus norvegicus) (UniProt Q05941); assay: as §2, with “of acetylcholine response at 3 uM” for “of peak current”, “to potentiation of” for “to peak”, “current response” for “current potentiation”; assay type: cell-based; summary of the method: as §3
Mus musculus [24] = assay: Reversal of scopolamine-induced memory impairment in mouse assessed as spontaneous alteration at 3 to 30 mg/kg, po administered with compond and scopolamine at 60 mins and 30 mins respectively prior to test by T-maze test; assay type: functional, organism-based
Summary of the method: (§5)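 Mouse T-maze continuous alternation task; reversal of scopolamine-induced loss of spontaneous alternation after ip or oral doses of 3 and 30 mg/kg; significant doses reported.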

Mus musculus [25] = assay: Reversal of scopolamine-induced memory impairment in mouse assessed as increase in spontaneous alteration at 3 to 30 mg/kg, ip administered with compond and scopolamine at 60 mins snd 30 mins respectively prior to test by T-maze test; assay type: functional, organism-based; summary of the method: as §5
[26] = molecular target: Neuronal acetylcholine receptor subunit alpha-7 (Rattus norvegicus) (UniProt Q05941); assay: Positive allosteric modulatory activity at rat alpha7 nAChR expressed in GH4C1 cells assessed as potentiation of acetylcholine response at 3 uM at -70 mV holding potential preincubated for 30 secs followed by co-application with acetylcholine by manual patch clamp assay; assay type: cell-based; summary of the method: as §3

Chain of Neuronal acetylcholine receptor subunit alpha-7 (Rattus norvegicus) (Q05941 whole entry): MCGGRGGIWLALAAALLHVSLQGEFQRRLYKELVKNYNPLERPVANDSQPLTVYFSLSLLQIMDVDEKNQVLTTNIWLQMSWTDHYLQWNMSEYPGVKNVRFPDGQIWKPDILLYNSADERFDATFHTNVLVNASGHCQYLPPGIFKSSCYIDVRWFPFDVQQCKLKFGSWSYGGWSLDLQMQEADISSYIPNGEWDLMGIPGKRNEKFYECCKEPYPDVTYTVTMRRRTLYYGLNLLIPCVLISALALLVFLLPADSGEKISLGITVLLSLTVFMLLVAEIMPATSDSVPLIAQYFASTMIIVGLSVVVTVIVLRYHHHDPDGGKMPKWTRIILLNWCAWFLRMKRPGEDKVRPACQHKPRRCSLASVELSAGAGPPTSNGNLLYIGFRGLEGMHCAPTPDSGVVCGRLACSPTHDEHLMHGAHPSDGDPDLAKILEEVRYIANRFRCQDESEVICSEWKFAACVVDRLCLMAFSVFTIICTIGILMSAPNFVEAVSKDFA
Chain of Neuronal acetylcholine receptor subunit alpha-7 (Q05941 whole entry): as above

Activity [1]: 130%
SMILES: COc1ccc(Cl)cc1NCC1C(c2ccc(S(=O)(=O)NN)cc2)C1(C)C (racemic)

Activity [1]: 130%
SMILES: Cc1ncccc1NCC1C(c2ccc(S(N)(=O)=O)cc2)C1(C)C (racemic)

Activity [1]: 9230%
SMILES: Cc1cc(F)c(Cl)cc1NCC1C(c2ccc(S(N)(=O)=O)cc2)C1(C)C (racemic)

Activity [1]: 420%
SMILES: Cc1cc(F)c(F)cc1NC[C@@H]1[C@@H](c2ccc(S(N)(=O)=O)cc2)C1(C)C
percent increase in spontaneous alternation at 10 mg/kg (Mus musculus [2]): 15% | percent reversal of scopolamine-induced memory impairment at 3 mg/kg (Mus musculus [3]): 31% | percent reversal of scopolamine-induced memory impairment (increase in spontaneous alternation) at 1 mg/kg (Mus musculus [4]): 8%

Activity [1]: Active
SMILES: CCOc1ccc(Cl)cc1NC(=O)C1C(c2ccc(S(N)(=O)=O)cc2)C1(CC)CC (configuration not stated)

hepatic extraction ratio at 0.75 h, 1 µM [5]: 0.84 | solubility [6]: > 100 µg/mL | bioavailability [8]: 62% | Ratio [10]: 1.7 | logD [11]: 4.2 | AUC/dose [12]: 1.2 µM·h/mg | Activity [1]: 1160% | clearance [14]: 35 mL/min/kg | Ratio [15]: 3.1 | half-life [16]: 1.2 h | Emax [17]: 1570% | hepatic extraction ratio at 0.75 h, 1 µM [18]: 0.79 | Vd [19]: 1.8 L/kg | EC50 [20]: 1900 nM | Papp [21]: 11 ×10⁻⁶ cm/s | solubility [22]: 1.6 to 3.1 µg/mL (≈ 4.05 to 7.85 µM)
SMILES: COc1ccc(Cl)cc1NC[C@@H]1[C@@H](c2ccc(S(N)(=O)=O)cc2)C1(C)C
inhibition in vivo at 0.003 mg/kg (Mus musculus [7]): -9% | inhibition in vivo at 0.3 mg/kg (Mus musculus [9]): 62% | percent reversal of scopolamine-induced memory impairment at 3 mg/kg (Mus musculus [3]): 78% | inhibition in vivo at 0.03 mg/kg (Mus musculus [13]): 51% | percent reversal of scopolamine-induced memory impairment (increase in spontaneous alternation) at 1 mg/kg (Mus musculus [4]): 78%

Activity [1]: 470%
SMILES: Cc1cc(F)ccc1NC[C@@H]1[C@@H](c2ccc(S(N)(=O)=O)cc2)C1(C)C

Activity [1]: 8930%
SMILES: Cc1cc(F)c(F)cc1NC[C@H]1[C@H](c2ccc(S(N)(=O)=O)cc2)C1(C)C
percent increase in spontaneous alternation at 10 mg/kg (Mus musculus [2]): -5% | percent reversal of scopolamine-induced memory impairment at 3 mg/kg (Mus musculus [3]): -15% | percent reversal of scopolamine-induced memory impairment (increase in spontaneous alternation) at 1 mg/kg (Mus musculus [4]): -13%

Activity [1]: < 100%
SMILES: CC(C)(C)c1cc(NCC2C(c3ccc(S(N)(=O)=O)cc3)C2(C)C)no1 (racemic)

Activity [1]: 2570 to 9890%
SMILES: CC1(C)C(CNc2ccccc2)C1c1ccc(S(N)(=O)=O)cc1 (racemic)

Activity [1]: 2860%
SMILES: CC1(C)[C@@H](CNc2ccc(F)cc2C(F)(F)F)[C@@H]1c1ccc(S(N)(=O)=O)cc1
percent increase in spontaneous alternation at 10 mg/kg (Mus musculus [2]): 79% | percent reversal of scopolamine-induced memory impairment at 3 mg/kg (Mus musculus [3]): 39% | percent reversal of scopolamine-induced memory impairment (increase in spontaneous alternation) at 1 mg/kg (Mus musculus [4]): 40%

Activity [1]: 720%
SMILES: COc1ccc(Cl)cc1NCC1C(c2ccc(S(=O)(=O)NO)cc2)C1(C)C (racemic)

Activity [1]: 8170%
SMILES: COc1ccc(C(F)(F)F)cc1NCC1C(c2ccc(S(N)(=O)=O)cc2)C1(C)C (racemic)

Activity [1]: < 100%
SMILES: CC1(C)C(CNc2ccc(N3CCOCC3)cc2)C1c1ccc(S(N)(=O)=O)cc1 (racemic)

Activity [1]: Active
SMILES: CCOc1ccc(Cl)cc1NC(=O)C1C(c2ccc(S(N)(=O)=O)cc2)C1(C1CCCCC1)C1CCCCC1 (configuration not stated)

Activity [1]: 3000%
SMILES: CC1(C)C(CNc2cncc(F)c2)C1c1ccc(S(N)(=O)=O)cc1 (racemic)

Ratio [23]: 5.6 | logD [11]: 4.2 | Activity [1]: 710% | Activity [26]: 360% | solubility [22]: 1.6 to 3.1 µg/mL (≈ 3.68 to 7.13 µM)
SMILES: COc1ccc(Cl)cc1NC(=O)C1C(c2ccc(S(N)(=O)=O)cc2)C12CCCC2 (racemic)
inhibition (Mus musculus [24]): inactive | inhibition (Mus musculus [25]): Active
